# “Also recorded” adds a separate entry of the source. Like-named read-outs stand apart in the source and are kept apart here. Marks after values point to notes of the source that are not given here.
# Key:
# [1] = cited from earlier work
# [2] = healthy volunteers, cited from earlier work
# [3] = human; cited from earlier work
# [4] = system: CYP3A4; conditions: lenvatinib 0.1–10 µg/mL, human liver microsomes and human recombinant CYPs; ref Eisai data on file; cited from earlier work
# [5] = Safety assessments; format: in vivo, human
# How it was run: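 Healthy adults in a randomized two-sequence crossover with a 14-day washout. Each period gave an oral 400 mg interacting drug or placebo once daily for 18 days, plus a single oral 5 mg test compound on day 5 after a 10-h fast. AEs checked daily, graded mild/moderate/severe and for causality, coded in MedDRA v14.0. Vital signs taken before PK draws. Labs, 12-lead ECG and physical exam at baseline, predose and discharge. Summarized descriptively in dosed subjects with ≥1 postdose assessment.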
# [6] = single agent, Phase I and II studies; cited from earlier work
# [7] = format: in vivo, human; conditions: for AUC(0-t) / AUC(0-inf) / Tmax / half-life: human, plasma, oral
# [8] = 5 mg lenvatinib + ketoconazole 400 mg/day [B], n = 16
# [9] = 5 mg lenvatinib + placebo [A], n = 16
# [10] = 5 mg, arithmetic mean (SD), 5 mg lenvatinib + placebo [A], n = 16
# [11] = 5 mg, geometric mean (%CV), 5 mg lenvatinib + placebo [A], n = 16
# [12] = arithmetic mean (SD), 5 mg lenvatinib + ketoconazole 400 mg/day [B], n = 16
# [13] = geometric mean (%CV), 5 mg lenvatinib + ketoconazole 400 mg/day [B], n = 16
structure (smiles),measurement,setting,value
Cc1cn(-c2cc(NC(=O)c3ccc(C)c(Nc4nccc(-c5cccnc5)n4)c3)cc(C(F)(F)F)c2)cn1 [nilotinib],Increase in AUC with ketoconazole coadministration,[1]; nilotinib,more than 200%
same,Increase in Cmax with ketoconazole coadministration,[1]; nilotinib,84%
COc1cc2nccc(Oc3ccc(NC(=O)NC4CC4)c(Cl)c3)c2cc1C(N)=O [Lenvatinib],Median tmax,[2]; range 1–4 hours,2 h
same,Mean t½,[2]; range 11–57 hours,27.6 h
same,AUC0–∞,[2],1409 ng·h/mL
same,Mean Cmax,[2],144.5 ng/mL
same,Renal clearance as contributor to oral clearance,[3],1–2%
same,"Terminal exponential half-life (t½,z)",[3],~28 h
same,Share of CYP3A4 in the CYP-mediated metabolism of lenvatinib,[4],> 80%
same,Subjects reporting treatment-emergent AEs,"[5]; following ketoconazole with lenvatinib, 18 subjects",44%
same,Subjects reporting treatment-emergent AEs,"[5]; following placebo with lenvatinib, 17 subjects",59%
same,ECG results,"[5]; overall, both treatments",either normal or considered not clinically significant
same,Serious TEAEs,"[5]; overall, both treatments",No serious TEAEs were reported
same,Subjects with treatment-related TEAEs,"[5]; overall, both treatments",22%
same,Subjects reporting treatment-emergent AEs,"[5]; overall, both treatments, N = 18",72%
same,Hypertension,"[5]; single-dose lenvatinib 5 mg alone or with ketoconazole, healthy subjects",not observed
same,Maximum tolerated dose,[6],25 mg/day
same,"CL/F, arithmetic mean (SD)",[7]; [8],7.70 (1.49) L/h
same,"tlag, arithmetic mean (SD)",[7]; [8],0.06 (0.17) ^e h
same,"CL/F, arithmetic mean (SD)",[7]; [9],8.78 (1.40) L/h
same,"tlag, arithmetic mean (SD)",[7]; [9],0.16 (0.24) ^b h
same,Increase in Cmax with ketoconazole versus placebo,"[7]; 5 mg lenvatinib, ketoconazole 400 mg/day",19%
same,Percent extrapolation of AUC0–∞,[7]; across all subjects,< 4%
same,Median time at which Cmax was achieved,[7]; both treatment conditions (placebo or ketoconazole),3 h
same,AUC(0-t),[7]; [10],571 ng·h/mL
same,AUC(0-t),[7]; [11],564 ng·h/mL
same,AUC(0-inf),[7]; [10],584 ng·h/mL
same,AUC(0-inf),[7]; [11],577 ng·h/mL
same,Tmax,"[7]; 5 mg, tmax median (range), 5 mg lenvatinib + placebo [A]",3 h
same,Tmax,"[7]; 5 mg, tmax, arithmetic mean (SD), 5 mg lenvatinib + placebo [A], n = 16",3.13 h
same,half-life,"[7]; 5 mg, t½ median (range), 5 mg lenvatinib + placebo [A]",29 h
same,AUC(0-t),[7]; [12],661 ng·h/mL
same,AUC(0-t),[7]; [13],647 ng·h/mL
same,AUC(0-inf),[7]; [12],676 ng·h/mL
same,AUC(0-inf),[7]; [13],662 ng·h/mL
same,Tmax,"[7]; tmax median (range), 5 mg lenvatinib + ketoconazole [B]",3 h
same,Tmax,"[7]; tmax, arithmetic mean (SD), 5 mg lenvatinib + ketoconazole 400 mg/day [B], n = 16",2.56 h
same,half-life,"[7]; t½ median (range), 5 mg lenvatinib + ketoconazole [B]",29.2 h
same,half-life,"[7]; t½, arithmetic mean (SD), 5 mg lenvatinib + ketoconazole 400 mg/day [B], n = 16",28.3 h
same,Decrease in apparent mean clearance in the ketoconazole treatment group,[7]; versus placebo,~12%
same,"Difference in tmax, t½ or tlag between the two treatments","[7]; visual assessment, ketoconazole versus placebo",No changes; also recorded: no difference
Cc1ccc(NC(=O)c2ccc(CN3CCN(C)CC3)cc2)cc1Nc1nccc(-c2cccnc2)n1 [imatinib],Increase in AUC with ketoconazole coadministration,[1]; imatinib,40%

# — paper PMC4467237 (Clinical Pharmacology in Drug Development, 2014)
